The first assay deals with Estrogen receptor beta (Homo sapiens) (UniProt Q92731). As to the kind of experiment: Agonist activity at ERbeta expressed in HEK293 cells at 10 uM after 24 hrs by luciferase reporter gene assay relative to 3,17-beta-estradiol. In kind it is functional, cell-based. In a few lines: (§1)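 HEK293 cells (no endogenous ER) in phenol-free DMEM with 5% delipidated FBS were transfected for 4 h with 5 ng ERα or ERβ expression vector, 75 ng pERE2TATA-LUC reporter and 20 ng pCMVβ. Cells then received 10 μM compound, 10 nM E2 or vehicle (0.1% v/v) for 24 h. Luciferase was normalized to β-galactosidase and expressed as 100% × (test − vehicle)/(E2 − vehicle). Values are means of at least three independent transfections.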
Chain of Estrogen receptor beta (Homo sapiens) (Q92731 whole entry): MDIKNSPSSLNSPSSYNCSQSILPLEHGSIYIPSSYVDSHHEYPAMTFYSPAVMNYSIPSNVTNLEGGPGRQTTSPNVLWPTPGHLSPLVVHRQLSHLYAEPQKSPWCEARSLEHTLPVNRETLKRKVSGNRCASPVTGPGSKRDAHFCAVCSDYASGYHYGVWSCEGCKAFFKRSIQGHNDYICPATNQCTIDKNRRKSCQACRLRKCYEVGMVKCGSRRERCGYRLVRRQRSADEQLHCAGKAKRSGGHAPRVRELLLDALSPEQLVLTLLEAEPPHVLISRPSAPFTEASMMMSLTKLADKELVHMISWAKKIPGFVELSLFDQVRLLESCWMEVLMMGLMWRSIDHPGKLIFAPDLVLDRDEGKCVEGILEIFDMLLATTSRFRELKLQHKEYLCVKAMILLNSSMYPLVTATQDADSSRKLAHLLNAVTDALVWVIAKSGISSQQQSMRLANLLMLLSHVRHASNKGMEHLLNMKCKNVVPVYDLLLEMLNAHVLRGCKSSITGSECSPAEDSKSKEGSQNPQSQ
(In a reporter assay the amount or activity of a reporter protein is the signal.)
With `Oc1ccc(CC2CC(CCc3ccccc3)=NO2)cc1` (centres undefined), the Activity is 42.4%. On the same count and under the same terms, the result for `Oc1ccccc1CCC1=NOC(Cc2ccc(F)cc2)C1` (centres undefined) reads -2.4%; that for `c1ccc(CCC2=NOC(CCc3ccccc3)C2)cc1` (centres undefined), -0.4%. The same measure, in the same setting: the value for `c1ccc(CCCC2=NOC(Cc3ccccc3)C2)cc1` (centres undefined) was 5.1%; that for `CC(O)(CC(=O)CCc1ccc(O)cc1)c1ccccc1` (racemic) was 116%; that for `CC(O)(CC(=O)CCc1ccccc1)c1ccccc1` (racemic) was 38.4%.

As for `O=C(CCCc1ccc(O)c(O)c1)CC(O)Cc1ccc(O)cc1` (racemic), the Activity was -0.6%. The same measure, in the same setting: the result for `O=C(CCCc1ccc(O)c(O)c1)CC(O)Cc1ccccc1` (racemic) reads -0.8%; that for `O=C(CCCc1ccccc1)CC(O)Cc1ccc(O)cc1` (racemic), 2.4%. The same measure, in the same setting: the value for `O=C(CCc1ccc(O)cc1)CC(O)Cc1ccc(F)cc1` (racemic) was 21.2%; that for `O=C(CCc1ccccc1)CC(O)Cc1ccc(O)cc1` (racemic) was 6.1%. Still for that read-out and setting: the value for `O=C(CCc1ccccc1O)CC(O)CCc1ccccc1` (racemic) was 1.1%.

Turning to `O=C(CCc1ccccc1O)CC(O)Cc1ccc(F)cc1` (racemic), the Activity is 11.1%.

Consider `O=C(CCc1ccccc1O)CC(O)Cc1ccccc1` (racemic), for which the Activity turned out to be 5.1%. On the same count and under the same terms, the result for `Fc1ccc(CC2CC(CCc3ccccc3)=NO2)cc1` (single isomer, unassigned) reads 7.4%; that for `O=C(CCCc1ccc(O)cc1)CC(O)c1cccc(O)c1` (single isomer, unassigned), 43.5%. The same measure, in the same setting: the result for `O=C(CCc1ccccc1)CC(O)c1ccccc1` (single isomer, unassigned) reads 2.8%; that for `Oc1ccc(CCC2=NOC(CCc3ccccc3)C2)cc1` (single isomer, unassigned), 15.4%; that for `Oc1ccc(CCC2=NOC(Cc3ccc(F)cc3)C2)cc1` (single isomer, unassigned), 4.4%. On the same count and under the same terms, the value for `Oc1ccc(CCCC2=NOC(Cc3ccc(O)cc3)C2)cc1` (single isomer, unassigned) was 10.6%; that for `Oc1ccc(CCCC2=NOC(Cc3ccccc3)C2)cc1` (single isomer, unassigned) was 19.8%; that for `Oc1ccc(CCCC2=NOC(c3cccc(O)c3)C2)cc1` (single isomer, unassigned) was -0.9%. Turning to `Oc1cccc(CCC2=NOC(CCc3ccccc3)C2)c1` (single isomer, unassigned), the Activity came out at 3.6%. For the compound `Oc1ccccc1CCC1=NOC(CCc2ccccc2)C1` (single isomer, unassigned), the Activity was determined as 4.2%. Take `Oc1ccccc1CCC1=NOC(Cc2ccccc2)C1` (single isomer, unassigned): the Activity was 30.5%. As to `c1ccc(CCC2=NOC(Cc3ccccc3)C2)cc1` (single isomer, unassigned), the Activity turned out to be 1.3%. Same read-out and setting: the value for `c1ccc(CCC2=NOC(c3ccccc3)C2)cc1` (single isomer, unassigned) was 8.1%; that for `Oc1ccc(CC2CC(CCCc3ccccc3)=NO2)cc1` (single isomer, unassigned; 25a) was 4.7%. Still for that read-out and setting: the value for `Oc1ccc(CC2CC(CCCc3ccccc3)=NO2)cc1` (single isomer, unassigned; 25b) was 17%; that for `Oc1ccc(CCCC2=NOC(Cc3ccccc3)C2)cc1O` (single isomer, unassigned; 27a) was 1.3%; that for `Oc1ccc(CCCC2=NOC(Cc3ccccc3)C2)cc1O` (single isomer, unassigned; 27b) was -1.3%. Still for that read-out and setting: the value for `Oc1ccc(CC2CC(CCCc3ccc(O)c(O)c3)=NO2)cc1` (single isomer, unassigned; 28a) was -1.1%. Take `Oc1ccc(CC2CC(CCCc3ccc(O)c(O)c3)=NO2)cc1` (single isomer, unassigned; 28b): the Activity was -0.7%.

On to `CC1(c2ccccc2)CC(CCc2ccccc2)=NO1` (single isomer, unassigned; 36a), for which the Activity is -20%. Take `CC1(c2ccccc2)CC(CCc2ccccc2)=NO1` (single isomer, unassigned; 36b): the Activity is -7.3%. The same measure, in the same setting: the value for `CC1(c2ccccc2)CC(CCc2ccccc2O)=NO1` (single isomer, unassigned; 37a) was -0.4%. With `CC1(c2ccccc2)CC(CCc2ccccc2O)=NO1` (single isomer, unassigned; 37b), the Activity is 30%. The same measure, in the same setting: the result for `CC1(c2ccccc2)CC(CCc2cccc(O)c2)=NO1` (single isomer, unassigned; 38a) reads 0.5%; that for `CC1(c2ccccc2)CC(CCc2cccc(O)c2)=NO1` (single isomer, unassigned; 38b), -2.9%. For the compound `CC1(c2ccccc2)CC(CCc2ccc(O)cc2)=NO1` (single isomer, unassigned; 39a), the Activity was 18%. The same measure, in the same setting: the value for `CC1(c2ccccc2)CC(CCc2ccc(O)cc2)=NO1` (single isomer, unassigned; 39b) was 37.4%. Still for that read-out and setting: the value for `Oc1ccccc1CCC1=NOC(CCc2ccccc2)C1` (stereo in doubt; 16b) was 2.6%; that for `Oc1cccc(CCC2=NOC(CCc3ccccc3)C2)c1` (stereo in doubt; 17a) was 2.6%. Regarding `Oc1ccc(CCC2=NOC(CCc3ccccc3)C2)cc1` (stereo in doubt; 18b), the Activity was found to be 0.8%.

In the case of `c1ccc(CCCC2=NOC(c3ccccc3)C2)cc1` (stereo in doubt; 43a), the Activity was -3.1%.

In another assay the target is T1, Estrogen receptor (Homo sapiens) (UniProt P03372).
T1 sequence (whole entry): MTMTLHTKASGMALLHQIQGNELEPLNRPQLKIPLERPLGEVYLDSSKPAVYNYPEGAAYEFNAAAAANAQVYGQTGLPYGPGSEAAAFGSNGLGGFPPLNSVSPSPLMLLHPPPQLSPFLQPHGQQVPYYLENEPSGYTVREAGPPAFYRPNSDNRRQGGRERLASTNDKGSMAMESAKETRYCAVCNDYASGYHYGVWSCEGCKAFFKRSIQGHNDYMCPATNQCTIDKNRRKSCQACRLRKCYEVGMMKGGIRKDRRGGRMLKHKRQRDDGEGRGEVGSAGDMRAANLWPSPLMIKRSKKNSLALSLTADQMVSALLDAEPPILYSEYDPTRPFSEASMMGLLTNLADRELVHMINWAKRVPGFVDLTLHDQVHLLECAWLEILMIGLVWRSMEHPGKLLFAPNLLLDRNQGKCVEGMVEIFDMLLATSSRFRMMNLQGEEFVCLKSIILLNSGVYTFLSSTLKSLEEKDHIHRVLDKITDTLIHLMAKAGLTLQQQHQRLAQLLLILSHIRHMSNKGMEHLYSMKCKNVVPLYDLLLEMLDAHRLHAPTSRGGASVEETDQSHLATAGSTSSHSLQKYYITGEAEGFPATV
As to the kind of experiment: Agonist activity at ERalpha expressed in HEK293 cells at 10 uM after 24 hrs by luciferase reporter gene assay relative to 3,17-beta-estradiol. It counts as functional, cell-based. In a few lines:
as §1
In the case of `Oc1ccc(CC2CC(CCc3ccccc3)=NO2)cc1` (centres undefined), the Activity is 105%.

In the case of `Oc1ccccc1CCC1=NOC(Cc2ccc(F)cc2)C1` (centres undefined), the Activity is 11.1%. In the case of `c1ccc(CCC2=NOC(CCc3ccccc3)C2)cc1` (centres undefined), the Activity worked out at 43.9%. With `c1ccc(CCCC2=NOC(Cc3ccccc3)C2)cc1` (centres undefined), the Activity is 28.1%.

Regarding `CC(O)(CC(=O)CCc1ccc(O)cc1)c1ccccc1` (racemic), the Activity amounted to 80.3%. Still for that read-out and setting: the result for `CC(O)(CC(=O)CCc1ccccc1)c1ccccc1` (racemic) reads 52.1%; that for `O=C(CCCc1ccc(O)c(O)c1)CC(O)Cc1ccc(O)cc1` (racemic), 0.5%; that for `O=C(CCCc1ccc(O)c(O)c1)CC(O)Cc1ccccc1` (racemic), -0.5%.

As to `O=C(CCCc1ccccc1)CC(O)Cc1ccc(O)cc1` (racemic), the Activity was found to be 16%. Same read-out and setting: the result for `O=C(CCc1ccc(O)cc1)CC(O)Cc1ccc(F)cc1` (racemic) reads 28.6%; that for `O=C(CCc1ccccc1)CC(O)Cc1ccc(O)cc1` (racemic), 51.4%.

On to `O=C(CCc1ccccc1O)CC(O)CCc1ccccc1` (racemic), for which the Activity stood at 4%. Turning to `O=C(CCc1ccccc1O)CC(O)Cc1ccc(F)cc1` (racemic), the Activity was found to be 21.6%.

In the case of `O=C(CCc1ccccc1O)CC(O)Cc1ccccc1` (racemic), the Activity came out at 45.2%.

As for `Fc1ccc(CC2CC(CCc3ccccc3)=NO2)cc1` (single isomer, unassigned), the Activity was found to be 28.9%.

For `O=C(CCCc1ccc(O)cc1)CC(O)c1cccc(O)c1` (single isomer, unassigned), the Activity is 49.3%.

As to `O=C(CCc1ccccc1)CC(O)c1ccccc1` (single isomer, unassigned), the Activity came to 25.3%.

Take `Oc1ccc(CCC2=NOC(CCc3ccccc3)C2)cc1` (single isomer, unassigned): the Activity was determined as 62.8%.

Turning to `Oc1ccc(CCC2=NOC(Cc3ccc(F)cc3)C2)cc1` (single isomer, unassigned), the Activity amounted to 5.7%.

Consider `Oc1ccc(CCCC2=NOC(Cc3ccc(O)cc3)C2)cc1` (single isomer, unassigned), for which the Activity stood at 13.6%. As for `Oc1ccc(CCCC2=NOC(Cc3ccccc3)C2)cc1` (single isomer, unassigned), the Activity is 75.1%. The same measure, in the same setting: the result for `Oc1ccc(CCCC2=NOC(c3cccc(O)c3)C2)cc1` (single isomer, unassigned) reads 32.9%; that for `Oc1cccc(CCC2=NOC(CCc3ccccc3)C2)c1` (single isomer, unassigned), 3%. For the compound `Oc1ccccc1CCC1=NOC(CCc2ccccc2)C1` (single isomer, unassigned), the Activity worked out at 4.5%.

Consider `Oc1ccccc1CCC1=NOC(Cc2ccccc2)C1` (single isomer, unassigned), for which the Activity is 39.7%. The same measure, in the same setting: the result for `c1ccc(CCC2=NOC(Cc3ccccc3)C2)cc1` (single isomer, unassigned) reads 38.2%. Same read-out and setting: the value for `c1ccc(CCC2=NOC(c3ccccc3)C2)cc1` (single isomer, unassigned) was 11.2%; that for `Oc1ccc(CC2CC(CCCc3ccccc3)=NO2)cc1` (single isomer, unassigned; 25a) was 67.1%. The same measure, in the same setting: the result for `Oc1ccc(CC2CC(CCCc3ccccc3)=NO2)cc1` (single isomer, unassigned; 25b) reads 97.2%. As for `Oc1ccc(CCCC2=NOC(Cc3ccccc3)C2)cc1O` (single isomer, unassigned; 27a), the Activity was 0.3%. Same read-out and setting: the result for `Oc1ccc(CCCC2=NOC(Cc3ccccc3)C2)cc1O` (single isomer, unassigned; 27b) reads 2.1%; that for `Oc1ccc(CC2CC(CCCc3ccc(O)c(O)c3)=NO2)cc1` (single isomer, unassigned; 28a), 1.7%. The same measure, in the same setting: the value for `Oc1ccc(CC2CC(CCCc3ccc(O)c(O)c3)=NO2)cc1` (single isomer, unassigned; 28b) was 1.4%. Still for that read-out and setting: the value for `CC1(c2ccccc2)CC(CCc2ccccc2)=NO1` (single isomer, unassigned; 36a) was 8.1%. `CC1(c2ccccc2)CC(CCc2ccccc2)=NO1` (single isomer, unassigned; 36b): the Activity was determined as 10.9%. On the same count and under the same terms, the value for `CC1(c2ccccc2)CC(CCc2ccccc2O)=NO1` (single isomer, unassigned; 37a) was 11.8%; that for `CC1(c2ccccc2)CC(CCc2ccccc2O)=NO1` (single isomer, unassigned; 37b) was 21.7%. Same read-out and setting: the value for `CC1(c2ccccc2)CC(CCc2cccc(O)c2)=NO1` (single isomer, unassigned; 38a) was 21.6%; that for `CC1(c2ccccc2)CC(CCc2cccc(O)c2)=NO1` (single isomer, unassigned; 38b) was 7.1%. Still for that read-out and setting: the result for `CC1(c2ccccc2)CC(CCc2ccc(O)cc2)=NO1` (single isomer, unassigned; 39a) reads 39.7%; that for `CC1(c2ccccc2)CC(CCc2ccc(O)cc2)=NO1` (single isomer, unassigned; 39b), 18.7%; that for `Oc1ccccc1CCC1=NOC(CCc2ccccc2)C1` (stereo in doubt; 16b), 21.8%. Consider `Oc1cccc(CCC2=NOC(CCc3ccccc3)C2)c1` (stereo in doubt; 17a), for which the Activity turned out to be 8.3%. Still for that read-out and setting: the value for `Oc1ccc(CCC2=NOC(CCc3ccccc3)C2)cc1` (stereo in doubt; 18b) was 15.8%.
